Common to all, as to type: cell-based
Test [1] deals with HeLa cells. As to the kind of experiment: Antiproliferative activity, Kenacid Blue R dye binding cell survival, HeLa. Particulars: Homo sapiens. Summed up: (§1)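 Adherent cells seeded at 2,000/well (HeLa, Fem-X) or 6,000/well (LS174); compounds added 20 h later at five double-diluted concentrations (20 mM DMSO stocks, final 0–300 μM). Continuous 72 h exposure, 37 °C, 5% CO2. PBS wash, methanol/acetic acid (3:1) fixation, 0.04% Coomassie R-250 staining, A570. Survival % vs medium-only control after cell-free blank subtraction; IC50 read from survival–concentration plot.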

Test [2] concerns Fem-X cells. As to the kind of experiment: Antiproliferative activity, Kenacid Blue R dye binding cell survival, Fem-X. Particulars: Homo sapiens, 72 h, read-out: IC50 (μM) Fem-X. Summed up:
as §1

The subject of test [3] is K562 cells. Kind of test: Antiproliferative activity, Kenacid Blue R dye binding cell survival, K562. The settings on record: Homo sapiens, K562, 72 h, read-out: IC50 (μM) K562. Summed up: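 K562 suspension culture in RPMI 1640 with 10% heat-inactivated FBS, 3 mM glutamine, 25 mM Hepes, pH 7.2. Seeded 3,000 cells/well and dosed 2 h later at five double-diluted concentrations (final 0–300 μM, from DMSO stocks). Exposure was 72 h at 37 °C, 5% CO2. Total protein by Kenacid Blue R (Coomassie R-250) staining, A570, blank-corrected. IC50 taken from survival % vs concentration.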

The test system of test [4] is LS174 cells. Kind of test: Antiproliferative activity, Kenacid Blue R dye binding cell survival, LS174. The settings on record: Homo sapiens, LS174, 72 h, read-out: IC50 (μM) LS174. Summed up:
as §1

Test [5] relates to PBMC. As to the kind of experiment: Cytotoxicity toward healthy peripheral blood mononuclear cells. Particulars: Homo sapiens, 72 h, read-out: IC50 PBMC. Summed up:
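Unstimulated PBMC (no mitogen) were isolated from heparinized blood of two healthy donors by Lymphoprep gradient and washed three times in Haemaccel. Seeded at 150,000/well, then dosed 2 h later in triplicate at five final concentrations. After 72 h, cells were centrifuged (10 min, 2,000 rpm), fixed in methanol/acetic acid and stained with Kenacid Blue R, and A570 was read. Survival % vs medium control, cell-free blank subtracted.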

Where [6] appears, read: read-out: Obtained log(1/(IC50)) (converted).

Where two headings read alike, the source gives them in different places. Some results are limits rather than exact numbers.

As to `CC(C)(C(=O)O)C(C)(O)c1ccc(-c2ccccc2)cc1` (stereo not shown) [Compound 1, 3-Hydroxy-2,2-dimethyl-3-(4-biphenylyl)butanoic acid], the IC50 was 62.2 µM in test [1] (72 h, read-out: IC50 (μM) HeLa); 62.2 µM in test [1] (setting [6]); 205 µM in test [2]; 141 µM in test [3]; 154 µM in test [4]; over 300 µM in test [5].
Take `CC(C)(C(=O)O)C(O)(c1ccccc1)c1ccccc1` [Compound 2, 3-Hydroxy-2,2-dimethyl-3,3-diphenylpropanoic acid]: the IC50 was 80.6 µM in test [1] (72 h, read-out: IC50 (μM) HeLa) and 80.5 µM in test [1] (setting [6]).
As to `CC(C(=O)O)C(O)c1ccccc1Cl` (stereo not shown) [Compound 3, 3-Hydroxy-2-methyl-3-(2-chlorophenyl)propanoic acid], the IC50 in test [1] (72 h, read-out: IC50 (μM) HeLa) is 97.2 µM; in test [1] (setting [6]), 97.3 µM; in test [2], 89 µM; in test [3], 92 µM; in test [4], 93 µM; in test [5] it was over 300 µM.
As for `CC(O)(CC(=O)O)c1ccc(-c2ccccc2)cc1` (stereo not shown) [Compound 4, 3-Hydroxy-3-(4-biphenylyl)butanoic acid], the IC50 is 98.7 µM in test [1] (72 h, read-out: IC50 (μM) HeLa); 98.6 µM in test [1] (setting [6]); over 200 µM in test [2]; over 200 µM in test [3]; over 200 µM in test [4]; over 300 µM in test [5].
In the case of `CC(C(=O)O)C(O)(c1ccccc1)c1ccccc1` (stereo not shown) [Compound 6, 3-Hydroxy-2-methyl-3,3-diphenylpropanoic acid], the IC50 in test [1] (72 h, read-out: IC50 (μM) HeLa) was 99.4 µM; in test [1] (setting [6]), 99.3 µM.
`CC(C)(C(=O)O)C(O)c1ccc(Cl)cc1` (stereo not shown) [Compound 7, 3-Hydroxy-2,2-dimethyl-3-(4-chlorophenyl)propanoic acid]: the IC50 in test [1] (72 h, read-out: IC50 (μM) HeLa) is 106 µM; in test [1] (setting [6]), 106 µM; in test [2], over 200 µM; in test [3] it was over 200 µM; in test [4], over 200 µM; in test [5], over 300 µM.
As to `O=C(O)CC(O)c1ccccc1Cl` (stereo not shown) [Compound 8, 3-Hydroxy-3-(2-chlorophenyl)propanoic acid], the IC50 in test [1] (72 h, read-out: IC50 (μM) HeLa) was 118 µM; in test [1] (setting [6]), 118 µM; in test [2], over 200 µM; in test [3], over 200 µM; in test [4] it was over 200 µM.
Turning to `CC(C)(C(=O)O)C(C)(O)c1ccccc1` (stereo not shown) [Compound 11, 3-Hydroxy-2,2-dimethyl-3-phenylbutanoic acid], the IC50 in test [1] (72 h, read-out: IC50 (μM) HeLa) was 133 µM; in test [1] (setting [6]) it was 133 µM; in test [5], over 300 µM.
As to `CC(C)Cc1ccc(C(C)(O)CC(=O)O)cc1` (stereo not shown) [Compound 12, 3-Hydroxy-3(4-isobutylphenyl)butanoic acid], the IC50 in test [1] (72 h, read-out: IC50 (μM) HeLa) is 151 µM; in test [1] (setting [6]), 151 µM; in test [2] it was over 200 µM; in test [3], over 200 µM; in test [4], over 200 µM; in test [5] it was over 300 µM.
Turning to `CC(C)(C(=O)O)C(O)c1ccccc1` (stereo not shown) [Compound 13, 3-Hydroxy-2,2-dimethyl-3-phenylpropanoic acid], the IC50 in test [1] (72 h, read-out: IC50 (μM) HeLa) is 165 µM; in test [1] (setting [6]), 165 µM.
Take `O=C(O)CC(O)(c1ccccc1)c1ccccc1` [Compound 14, 3-Hydroxy-3,3-diphenylpropanoic acid]: the IC50 is 183 µM in test [1] (72 h, read-out: IC50 (μM) HeLa) and 182 µM in test [1] (setting [6]).

The values are drawn from article PMC3685236 (International Journal of Molecular Sciences, 2007).
